Data set [1] deals with Human immunodeficiency virus 1. The data set is described as follows: Antiviral activity against wild type HIV1 infected in HEK293T cells transfected with plasmid VSV-G/pNL4-3.luc.R-E- assessed as inhibition of viral replication after 48 hrs by luciferase reporter gene assay. Format: functional, organism-based, HEK-293T. The following applies: Human immunodeficiency virus 1, HEK-293T, 48 h; read-out: IC50. The gist of the method: (§1)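 VSV-G-pseudotyped single-cycle virus: VSVG plasmid plus env-deficient pNL4-3.luc.R⁻E⁻ vector (wild type or RT-mutant) co-transfected into HEK 293T by calcium phosphate. Medium changed at 16 h, supernatant collected 48 h post-transfection, normalised by p24 ELISA to 0.2 ng p24/mL. HEK 293T targets seeded a day ahead; compound added 15 min before virus. Cells lysed 48 h post-infection, luciferase read. IC50 from dose–infectivity curves.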
On the technique in general: A reporter such as luciferase makes a cellular process visible.

A short description of data set [2]: Retention time of the compound by HPLC analysis. Format: physicochemical.
Another data set has as its system HEK-293T. Kind of data set: Cytotoxicity against HEK293T cells at 10 uM after 48 hrs. The following applies: human. Format: cell-based. The gist of the method:
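HEK 293T cells incubated 48 h with compound at final 10 μM under the antiviral culture conditions, without virus. Viability read with a cell proliferation assay kit.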

The subject of data set [3] is Human immunodeficiency virus 1. The data set is described as follows: Antiviral activity against HIV1 infected in 293T cells assessed as time of 50% failure. It counts as functional.
Data set [4] relates to Human immunodeficiency virus 1. The data set is described as follows: Antiviral activity against HIV1 harboring reverse transcriptase Y181C mutant infected in HEK293T cells transfected with plasmid VSV-G/pNL4-3.luc.R-E- assessed as inhibition of viral replication after 48 hrs by luciferase reporter gene assay relative HIV1. It counts as functional, HEK-293T.
The test system of data set [5] is Human immunodeficiency virus 1. Kind of data set: Antiviral activity against HIV1 harboring reverse transcriptase Y181C mutant infected in HEK293T cells transfected with plasmid VSV-G/pNL4-3.luc.R-E- assessed as inhibition of viral replication after 48 hrs by luciferase reporter gene assay. It counts as functional, organism-based, HEK-293T. The note with it: Human immunodeficiency virus 1, HEK-293T, 48 h. In a few lines:
as §1

The test system of data set [6] is Human immunodeficiency virus 1. Kind of data set: Antiviral activity against HIV1 harboring reverse transcriptase K103N mutant infected in HEK293T cells transfected with plasmid VSV-G/pNL4-3.luc.R-E- assessed as inhibition of viral replication after 48 hrs by luciferase reporter gene assay. It counts as functional, organism-based, HEK-293T. The following applies: Human immunodeficiency virus 1, HEK-293T, 48 h. The gist of the method:
as §1

Data set [7] relates to Human immunodeficiency virus 1. Kind of data set: Antiviral activity against HIV1 harboring reverse transcriptase K103N mutant infected in HEK293T cells transfected with plasmid VSV-G/pNL4-3.luc.R-E- assessed as inhibition of viral replication after 48 hrs by luciferase reporter gene assay relative HIV1. Format: functional, HEK-293T.

With `COc1ccc(-c2nc(NCc3ccc(C#N)cc3)sc2Cc2ccccc2)cc1`, the concentration for half-maximal inhibition (IC50) in data set [1] stood at 0.45 µM. Also, the Retention_time in data set [2] is 20.01 min. The Activity result in the data set on HEK-293T is given as “Non-toxic”.

`COc1ccc(CCNc2nc(-c3ccc(OC)cc3)c(Cc3ccccc3)s2)cc1`: in data set [1], the IC50 was > 10 µM. Also, the Retention_time in data set [2] was 36.91 min. The Activity result in the data set with HEK-293T is reported as “Non-toxic”.

With `COc1ccc(-c2nc(NCc3cccnc3)sc2Cc2ccccc2)cc1`, the IC50 in data set [1] is 4.67 µM. In addition, the Retention_time in data set [2] is 10.25 min. Besides, in the data set with HEK-293T, the Activity result is listed as “Non-toxic”.

Consider `COc1ccc(CNc2nc(-c3ccc(OC)cc3)c(Cc3ccccc3)s2)cc1`, for which the concentration for half-maximal inhibition (IC50) in data set [1] was determined as 0.31 µM. The molecule also displayed a Retention_time in data set [2] of 29.14 min. Further, in the data set with HEK-293T, the Activity entry is “Non-toxic”.

On to `COc1ccc(-c2nc(NCc3ccc(O)c(OC)c3)sc2Cc2ccccc2)cc1`, for which the IC50 in data set [1] came to 0.33 µM. Further, the Retention_time in data set [2] is given as 14.86 min. Also, in the data set on HEK-293T, the Activity entry is listed as “Non-toxic”.

For `COc1ccc(CNc2nc(-c3ccco3)c(Cc3ccccc3)s2)cc1`, the IC50 in data set [1] was determined as 0.7 µM. The same molecule returned a Retention_time in data set [2] of 19.97 min. In addition, the Activity entry with HEK-293T is “Non-toxic”.

With `COc1ccc(-c2nc(NCc3c(Cl)cccc3Cl)sc2Cc2ccccc2)cc1`, the IC50 in data set [1] was determined as 7.21 µM. Further, the Retention_time in data set [2] is given as 7.67 min. In addition, the Activity result in the data set on HEK-293T is “Non-toxic”.

Turning to `COc1ccc(-c2nc(NCc3ccc4ccccc4c3)sc2Cc2ccccc2)cc1`, in data set [1], the IC50 is 0.96 µM. Moreover, the Retention_time in data set [2] is reported as 72.49 min. Besides, in the data set with HEK-293T, the Activity result is reported as “Non-toxic”.

Regarding `COc1ccc(-c2nc(NCc3cccc([N+](=O)[O-])c3)sc2Cc2ccccc2)cc1`, the IC50 in data set [1] came out at 1.47 µM. Further, in data set [2], the Retention_time was found to be 27.61 min. Further, the Activity entry with HEK-293T is on record as “Non-toxic”.

Turning to `COc1ccc(-c2nc(NCc3cc([N+](=O)[O-])ccc3O)sc2Cc2ccccc2)cc1`, the IC50 in data set [1] was determined as 5.2 µM. Further, in data set [2], the Retention_time is recorded as 45.27 min. Besides, the Activity entry with HEK-293T is recorded as “Non-toxic”.

For `COc1ccc(CNc2nc(-c3ccccc3)c(Cc3ccc(C#N)cc3)s2)cc1`, the IC50 in data set [1] was 4.79 µM. For the same molecule, in data set [2], the Retention_time was 17.21 min. Also, the Activity result in the data set on HEK-293T was “Non-toxic”.

As to `Cc1nnc(C(=O)NC(C)(C)c2nc(C(=O)NCc3ccc(F)cc3)c(O)c(=O)n2C)o1` [RALTEGRAVIR], the Time in data set [3] came to 12 h.

As to `COc1ccc(-c2nc(NCc3ccccc3)sc2Cc2ccccc2)cc1`, in data set [1], the half-maximal inhibitory concentration (IC50) was 0.65 µM. The Retention_time in data set [2] came out at 28.1 min. In addition, the Activity result in the data set with HEK-293T is “Non-toxic”.

`COc1ccc(CNc2nc(-c3ccc(OC)cc3)c(Cc3ccc(OC)cc3)s2)cc1`: the IC50 in data set [1] is > 10 µM. Moreover, the Retention_time in data set [2] was 26.12 min. The Activity entry with HEK-293T was “Non-toxic”.

Regarding `COc1ccc(-c2nc(NCc3ccco3)sc2Cc2ccccc2)cc1`, the IC50 in data set [1] came out at 1 µM. The Retention_time in data set [2] turned out to be 19.65 min. Further, in the data set on HEK-293T, the Activity result is listed as “Non-toxic”.

On to `COc1ccc(-c2nc(NCc3ccc(O)cc3)sc2Cc2ccccc2)cc1`, for which the “fold change (FC)” value in data set [4] is recorded as 10; in data set [7] it was 13. Also, the IC50 came to 0.64 µM in data set [1], 6.63 µM in data set [5] and 8.38 µM in data set [6]. This molecule also registered a Retention_time in data set [2] of 16.52 min. For the same molecule, in the data set on HEK-293T, the Activity entry was “Non-toxic”.

For `COc1ccc(CNc2nc(-c3ccc(F)cc3)c(Cc3ccccc3)s2)cc1`, the IC50 in data set [1] amounted to 1.21 µM. In addition, the Retention_time in data set [2] is 33.02 min. Moreover, the Activity entry in the data set on HEK-293T is reported as “Non-toxic”.

Consider `COc1ccc(CNc2nc(-c3ccc(OC)cc3)c(Cc3ccc([N+](=O)[O-])cc3)s2)cc1`, for which the IC50 in data set [1] was > 10 µM. This molecule showed a Retention_time in data set [2] of 26.68 min. Also, the Activity result with HEK-293T is “Non-toxic”.

Take `COc1ccc(-c2nc(NCc3ccccc3OC)sc2Cc2ccccc2)cc1`: the IC50 in data set [1] worked out at 6.97 µM. The same molecule registered a Retention_time in data set [2] of 34.78 min. For the same molecule, the Activity entry with HEK-293T was “Non-toxic”.

`COc1ccc(-c2nc(NCc3ccc([N+](=O)[O-])cc3)sc2Cc2ccccc2)cc1`: the IC50 in data set [1] was determined as 0.8 µM. The Retention_time in data set [2] is reported as 28.54 min. Besides, the Activity result with HEK-293T was “Non-toxic”.

As for `CCN(CC)c1nc(-c2ccc(OC)cc2)c(Cc2ccccc2)s1`, the IC50 in data set [1] was 2.3 µM. The Retention_time in data set [2] is given as 29.77 min. The Activity entry in the data set with HEK-293T was “Non-toxic”.

As to `COc1ccc(-c2nc(NCc3ccc(N(C)C)cc3)sc2Cc2ccccc2)cc1`, the “fold change (FC)” value is listed as 82 in data set [4] and 76 in data set [7]. Besides, the IC50 turned out to be 0.87 µM in data set [1], 71.6 µM in data set [5] and 65.7 µM in data set [6]. Further, the Retention_time in data set [2] was 33.97 min. Also, the Activity entry in the data set on HEK-293T is recorded as “Non-toxic”.

For `COc1ccc(CNc2nc(-c3ccc(OC)cc3)c(C)s2)cc1`, the IC50 in data set [1] came out at 9.59 µM. Moreover, the Retention_time in data set [2] was found to be 13.3 min. Besides, the Activity entry in the data set with HEK-293T is listed as “Non-toxic”.

In the case of `COc1ccc(-c2nc(NCc3cc(OC)c(OC)c(OC)c3)sc2Cc2ccccc2)cc1`, the concentration for half-maximal inhibition (IC50) in data set [1] is > 10 µM. Besides, the Retention_time in data set [2] turned out to be 17.16 min. For the same molecule, the Activity result in the data set on HEK-293T is reported as “Non-toxic”.

As for `CCN(CC)c1nc(-c2ccc(O)cc2)c(Cc2ccccc2)s1`, the IC50 in data set [1] came out at 4.4 µM. In addition, the Retention_time in data set [2] came to 19.11 min. The Activity entry with HEK-293T is listed as “Non-toxic”.

As to `COc1ccc(-c2nc(NCc3cccc(OC)c3)sc2Cc2ccccc2)cc1`, the concentration for half-maximal inhibition (IC50) in data set [1] is 0.82 µM. Moreover, in data set [2], the Retention_time is 27.45 min. Moreover, the Activity result in the data set with HEK-293T is recorded as “Non-toxic”.

`COc1ccc(CNc2nc(-c3cc(OC)ccc3OC)c(Cc3ccccc3)s2)cc1`: the IC50 in data set [1] was determined as 6.2 µM. In addition, the Retention_time in data set [2] was found to be 18.55 min. In the data set with HEK-293T, the Activity entry is recorded as “Non-toxic”.

With `COc1ccc(CNc2nc(-c3ccc(Cl)cc3Cl)c(Cc3ccccc3)s2)cc1`, the half-inhibitory concentration (IC50) in data set [1] came to 0.14 µM. The molecule also registered a Retention_time in data set [2] of 53.29 min. Moreover, in the data set with HEK-293T, the Activity result is recorded as “Non-toxic”.

`Cc1cn([C@H]2C[C@H](N=[N+]=[N-])[C@@H](CO)O2)c(=O)[nH]c1=O` [ZIDOVUDINE]: in data set [3], the Time was determined as 7.7 h.

`COc1ccc(-c2nc(/N=C/c3ccc(F)cc3)sc2Cc2ccccc2)cc1`: the IC50 in data set [1] is > 10 µM. Besides, in data set [2], the Retention_time amounted to 14.58 min. Moreover, in the data set on HEK-293T, the Activity result is given as “Non-toxic”.

Turning to `COc1ccc(CNc2nc(-c3ccc(OC)cc3)c(Cc3ccc(F)cc3)s2)cc1`, the IC50 in data set [1] was > 10 µM. Further, the Retention_time in data set [2] worked out at 29.46 min. For the same molecule, in the data set with HEK-293T, the Activity entry is recorded as “Non-toxic”.

With `COc1ccc(Nc2nc(-c3ccccc3)c(Cc3ccccc3OC)s2)cc1`, in data set [1], the IC50 was > 10 µM. The Retention_time in data set [2] turned out to be 3.18 min. In addition, in the data set on HEK-293T, the Activity result is reported as “Non-toxic”.

With `COc1ccc(-c2nc(NCc3ccc(F)cc3)sc2Cc2ccccc2)cc1`, the 50% inhibitory concentration (IC50) in data set [1] was found to be 0.66 µM. Further, the Retention_time in data set [2] was 29.67 min. Besides, in the data set with HEK-293T, the Activity result was “Non-toxic”.

Consider `COc1ccc(CNc2nc(-c3ccccc3)c(Cc3ccccc3)s2)cc1`, for which the IC50 in data set [1] worked out at 0.18 µM. In addition, the Retention_time in data set [2] is 28.38 min. For the same molecule, the Activity result in the data set with HEK-293T is listed as “Non-toxic”.

As for `COc1ccc(CNc2nc(-c3ccccc3)c(Cc3ccccc3OC)s2)cc1`, the IC50 in data set [1] is 0.13 µM. In addition, the Retention_time in data set [2] came out at 27.75 min. For the same molecule, the Activity result in the data set with HEK-293T is given as “Non-toxic”.

Consider `COc1ccc(CN(C)c2nc(-c3ccc(OC)cc3)c(Cc3ccccc3)s2)cc1`, for which, in data set [1], the IC50 is 0.37 µM. The molecule further gave a Retention_time in data set [2] of 47.61 min. Further, the Activity entry with HEK-293T is recorded as “Non-toxic”.

A word on the IC50: it is the midpoint of a concentration-inhibition curve.
